Key:
[1] = system: Vero; assay: Inhibitory concentration against herpes simplex virus type 1 (HSV-1) infected vero cells was determined; type: functional, cell-based; conditions: Chlorocebus sabaeus
Procedure, shortened: (§1)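 Confluent Vero monolayers (RPMI + 5% FBS + 0.1% methylcellulose) infected 1 h with HSV-1 KOS or HSV-2 333 at 20 or 100 pfu/well. Drug overlay in RPMI + 2% dialyzed FBS + 0.1% methylcellulose, 48–72 h at 37 °C, 5% CO2. Crystal violet stain, plaques counted; IC50 by linear regression of % inhibition vs log concentration.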

[2] = system: HFF; assay: Inhibitory concentration against human cytomegalovirus replication in HFF cells was determined by yield reduction assay; type: functional
Procedure, shortened: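 HFF cells (12 500/well) infected with HCMV at moi 0.5–1 and exposed to compound in duplicate at 100 to 0.14 μM for 4 days at 37 °C. After freeze–thaw, supernatants serially diluted onto fresh HFF monolayers and plaques titered; IC90 reported.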

[3] = Cytotoxicity on H-1 cells at time of HCMV plaque enumeration in cells not effected by the virus.; type: functional, cell-based; conditions: Homo sapiens
[4] = system: Human alphaherpesvirus 1; assay: Inhibitory concentration against herpes simplex virus type 1 (HSV-1) was determined by enzyme-linked immunosorbent assay (ELISA); type: functional, organism-based
[5] = Inhibitory concentration against epstein-barr virus (EBV) infected H-1 cells was determined; type: functional, cell-based; conditions: Homo sapiens
Procedure, shortened: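 H-1 cells (high-yield EBV producer from P3HR-1) kept in log growth, seeded at 2 × 10^5/well with drug in RPMI 1640 + 10% dialyzed FBS for 5 days at 37 °C. Lysates treated with RNase A and proteinase K, slot-blotted, probed with 32P EBV EcoRI C fragment; normalized to Alu DNA vs untreated cells by densitometry.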

[6] = system: MEF; assay: Inhibitory concentration against murine cytomegalovirus replication in MEF cells was determined by plaque reduction assay; type: functional, cell-based; conditions: Mus musculus
Procedure, shortened: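 MEF cells plated 2 days earlier and infected with MCMV (20–30 plaques/well) for 1 h. Six 1:5 drug dilutions in MEM + 2% FBS, duplicate wells, 7 days at 37 °C, 1.5% neutral red stain, plaques counted; IC50 by linear regression vs log concentration.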

[7] = system: KB; assay: Cytotoxicity was evaluated by measuring the inhibition of KB cell growth.; type: functional, cell-based; conditions: Homo sapiens
Procedure, shortened: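 KB cells at 3000–5000/well, overnight at 37 °C, compound added in triplicate at eight concentrations. Growth over 48 h (two population doublings), then ethanol fixation, 0.1% crystal violet stain, eluted dye read at 570 nm; quadruplicate assays. IC50 by linear regression of % inhibition vs log concentration.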

[8] = system: CEM-SS; assay: Cytotoxicity on CEM-SS cells; type: functional, cell-based; conditions: Homo sapiens
Procedure, shortened: (§2)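 Visual cytotoxicity: microscopic inspection of stationary uninfected CEM or CEM-SS cells from suspension cultures.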

[9] = system: Daudi; assay: Cytotoxicity on Daudi cells at time of […] in cells not effected by the virus.; type: functional, cell-based; conditions: Homo sapiens
[10] = system: HFF; assay: Inhibitory concentration against human cytomegalovirus replication in HFF cells was determined by cytopathic effect inhibition assay; type: functional, cell-based
Procedure, shortened: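 HFF cells seeded 24 h before; serial 1:5 drug dilutions in MEM + 2% FBS in triplicate, 1 h, then 2500 pfu/well CMV. Incubated 14 days at 37 °C with 50 μL MEM added on day 7; crystal violet stain, read at 630 nm. IC50 from regression.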

[11] = system: HFF; assay: IC50 value was evaluated by measuring the %inhibition of Varicella Zoster virus(VZV) infected HFF cells using plaque reduction assay.; type: functional, cell-based; conditions: Homo sapiens
Procedure, shortened: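 HFF cells plated 2 days earlier and infected with VZV (20–30 plaques/well) for 1 h. Six 1:5 drug dilutions in MEM + 2% FBS, no antibody overlay, duplicate wells; extra medium on day 5, 10 days total at 37 °C. Neutral red stain, plaques counted; IC50 from regression.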

[12] = system: MEF; assay: Cytotoxicity on stationary MEF cells at time of MCMV plaque enumeration in cells not effected by the virus.; type: functional, cell-based; conditions: Mus musculus
Procedure, shortened: (§3)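 Visual cytotoxicity scored microscopically on stationary HFF or MEF cells not affected by virus, at the time of HCMV or MCMV plaque enumeration.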

[13] = system: Vero; assay: Compound was tested against vero cells infected with herpes simplex virus type 2 (HSV-2); type: functional, cell-based; conditions: Chlorocebus sabaeus; procedure, shortened: as §1
[14] = system: HFF; assay: IC50 value was evaluated by measuring the %inhibition of Human Herpes Virus 6(HHV-6) infected […] cells using ELISA assay; type: functional, cell-based
[15] = system: HFF; assay: Inhibitory concentration against herpes simplex virus type 1 (HSV-1) infected HFF cells was determined by cytopathic effect inhibition assay; type: functional, cell-based; conditions: Homo sapiens
Procedure, shortened: (§4)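 HFF cells (low passage) seeded 24 h before in MEM + 10% FBS; drug in MEM + 2% FBS, serial 1:5 dilutions in triplicate, 1 h pre-incubation, then HSV-1 or HSV-2 at 1000 pfu/well. Incubated 3 days at 37 °C, crystal violet/ethanol/formaldehyde stain, absorbance at 630 nm; IC50 by linear regression of % inhibition vs log concentration.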

[16] = system: HFF; assay: Inhibitory concentration against human cytomegalovirus replication in HFF cells was determined by plaque reduction assay; type: functional, cell-based
Procedure, shortened: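 HFF cells infected with HCMV Towne (~100 pfu/cm2). After adsorption, drug added to duplicate wells at four to eight concentrations; 8–10 days at 37 °C, crystal violet stain, microscopic plaques counted. % plaque reduction vs no-drug control; IC50 by linear regression vs log concentration.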

[17] = system: CCRF-CEM; assay: Cytotoxicity was measured on CEM cells infected with Herpes Simplex virus […]; type: functional, cell-based; conditions: Homo sapiens
[18] = system: CCRF-CEM; assay: Inhibitory concentration against mitochondrial DNA synthesis CEM cells; type: functional, cell-based; conditions: Homo sapiens
Procedure, shortened: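 CEM cells (2 × 10^5/mL) in RPMI 1640 + 10% dialyzed FBS with compound, re-split with fresh drug on days 4 and 6. On day 8, 1 × 10^5 cells lysed with RNase A and proteinase K, slot-blotted, probed with a mitochondrial DNA-specific probe.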

[19] = system: Daudi; assay: Inhibitory concentration against epstein-barr virus (EBV) infected daudi cells was determined; type: functional, cell-based; conditions: Homo sapiens
Procedure, shortened: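 Daudi cells infected with P3HR-1 EBV at 0.1–0.2 moi for 45 min at 37 °C, washed, then incubated 48 h with serially diluted drug in RPMI-1640. Acetone-fixed cells stained with anti-VCA monoclonal antibody and FITC anti-mouse IgG, Evans Blue counterstain; 500 cells counted, VCA-positive fraction used for IC50.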

[20] = system: HFF; assay: Cytotoxicity on stationary HFF cells at time of HCMV plaque enumeration in cells not effected by the virus.; type: functional, cell-based; conditions: Homo sapiens; procedure, shortened: as §3
[21] = system: HFF; assay: Compound was tested against HFF cells infected with herpes simplex virus type 2 (HSV-2) by cytopathic effect inhibition assay; type: functional, cell-based; conditions: Homo sapiens; procedure, shortened: as §4
[22] = system: HepG2; assay: Inhibitory concentration against hepatitis B virus infected 2.2.15 cells; type: functional, cell-based; conditions: Homo sapiens
Procedure, shortened: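 HBV-producing 2.2.15 cells in MEM + 10% FBS; compounds added on days 6 and 9, 6 days of exposure. Virions in the medium precipitated with PEG/NaCl, DNA extracted, run on 0.8% agarose, Southern blotted with 32P HBV probe, quantified by densitometry.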

[23] = system: CCRF-CEM; assay: Cytotoxicity on CEM cells; type: functional, cell-based; conditions: Homo sapiens; procedure, shortened: as §2

| Structure (SMILES) | IC50 [1] [µM] | IC90 [2] [µM] | IC50 [3] [µM] | IC50 [4] [µM] | IC50 [5] [µM] | IC50 [7] [µM] | IC50 [8] [µM] | IC50 [9] [µM] | IC50 [10] [µM] | IC50 [11] [µM] | IC50 [13] [µM] | IC50 [14] [µM] | IC50 [15] [µM] | IC50 [16] [µM] | IC50 [17] [µM] | IC50 [18] [µM] | IC50 [19] [µM] | IC50 [20] [µM] | IC50 [21] [µM] | IC50 [22] [µM] | further results |
| --- | --- | --- | --- | --- | --- | --- | --- | --- | --- | --- | --- | --- | --- | --- | --- | --- | --- | --- | --- | --- | --- |
| Nc1ncnc2c1ncn2/C=C1/CC1CO (stereo not drawn) | 28 | 1.1 | > 50 | 33 | 0.2 | 78 | > 100 | 368 | 1 | 2.5 | 59 | 14 | < 0.14 | 2.1 | > 100 | > 50 | 3.2 | > 100 | 10.6 | 2 | IC50 [6]: 2.1 µM; IC50 [12]: > 92 µM |
| Nc1nc2c(ncn2COC(CO)CO)c(=O)[nH]1 [GANCICLOVIR] | – | 1.6 | – | – | – | – | – | – | 2.6 | – | – | – | – | 7.4 | – | – | – | – | – | – | IC50 [6]: 3.4 µM |
| Nc1nc(O)c2ncn(/C=C3\CC3CO)c2n1 (stereo not drawn) | > 100 | – | > 50 | 100 | > 50 | > 100 | > 100 | > 206 | > 413 | 263 | > 100 | > 100 | > 413 | > 100 | > 100 | > 100 | > 206 | > 100 | > 413 | > 10 | – |
| Nc1nc(Cl)c2c(ncn2/C=C2/CC2CO)n1 (stereo not drawn) | 52 | 0.8 | > 50 | 31 | 0.7 | > 100 | > 100 | > 199 | 5.6 | > 518 | 55 | 50 | > 79.5 | 5 | 80 | > 50 | 1.2 | > 100 | > 79.5 | > 10 | IC50 [6]: 0.3 µM; IC50 [12]: 270 µM |
| Nc1nc(O)c2ncn(/C=C3/CC3CO)c2n1 (stereo not drawn) [SYNGUANOL] | 85 | 1.8 | > 50 | 100 | 0.3 | > 100 | > 100 | > 214 | 0.04 | 61.3 | > 100 | 42.5 | 61.7 | 2.1 | > 100 | > 100 | 5.6 | > 100 | > 413 | 10 | IC50 [6]: 0.3 µM; IC50 [12]: > 429 µM |
| Nc1ccn([C@H]2CC[C@@H](CO)O2)c(=O)n1 [ZALCITABINE] | – | – | – | – | – | – | – | – | – | – | – | – | – | – | – | 0.07 | – | – | – | 1.4 | IC50 [23]: 10 µM |
| Nc1nc(Cl)c2ncn(/C=C3\CC3CO)c2n1 (stereo not drawn) | 95 | 11 | < 50 | > 100 | > 10 | > 100 | > 100 | > 199 | > 79.5 | – | > 100 | – | > 79.5 | > 100 | 60 | – | 143 | – | > 79.5 | > 10 | – |
| Nc1ncnc2c1ncn2/C=C1\CC1CO (stereo not drawn) | > 100 | > 100 | > 50 | > 100 | 3 | > 100 | > 100 | > 230 | 395 | 90.2 | > 100 | > 100 | 36 | > 100 | > 100 | > 50 | 71.4 | > 100 | 395 | > 10 | – |

Source: ChEMBL document CHEMBL1131504, “(Z)- and (E)-2-((hydroxymethyl)cyclopropylidene)methyladenine and -guanine. New nucleoside analogues with a broad-spectrum antiviral activity” (J Med Chem, 1998)
